These results are taken from the RNAGym collection of RNA variant scans (doi:10.1126/science.aae0568).

Sequences and labels used below:
B1: tRNA (parent)
chain: GUUCCGUUGGCGUAAUGGUAACGCGUCUCCCUCCUAAGGAGAAGACUGCGGGUUCGAGUCCCGUACGGAACG

This sample holds only a part of the variants without activity.

Variants of B1 are the subject of this data set. In words: yeast fitness relative to wild type (ratio to wild type); higher = fitter; tRNA-Arg(CCU), competitive growth, 37 C, YPD. The method in brief:
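Changes in genotype frequencies gave Darwinian fitness relative to wild type. Frequencies were read by 100-nucleotide paired-end sequencing of gene amplicons before and after pooled Saccharomyces cerevisiae strains, carrying tRNA-Arg(CCU) gene variants at the native locus, were competed in YPD at 37°C for 24 hours in six replicates. A genotype was kept only with ≥ 100 starting reads, and estimates < 0.5 were set to 0.5.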
In the case of GUUUCGUUGGCGUAAUGGUAACGCGUAUCCUUCCUAAGGAGAUGACUGCGGGUUCGAGUCCCGUACGGAACG [C4U C27A C31U A43U], the yeast fitness amounted to 0.57.
Take GUUUCGUUGGCGUAAUGGUAACGCGUUUCCCUCCUAAGGAGAAGACCGCGGGUUCGAGUCCCGUACGGAACG [C4U C27U U47C]: the yeast fitness was found to be 0.734.
Turning to GUUUCGUUGGCGUAAUGGUAACGCGUCUCCCUCGAAAGGAGUAGACUGCGGGUUCGAGUCCCGUACGGAACG [C4U C34G U35A A42U], the yeast fitness is at most 0.5.
As for GUUUCAUUGGCGUAAUGGUAACGCGUCUCCCUCUUAAGGAGAAGACUGCGGGUUCGAGUCCCGUACGGAACG [C4U G6A C34U], the yeast fitness was at most 0.5.
For the variant GUUUCGUUGGCGUAAUGGUAACGCGUUUCCCUCCUAAGCAGAAGACAGCGGGUUCGAGUCCCGUACGGAACG [C4U C27U G39C U47A], the yeast fitness is at most 0.5.
Take GUUUCGUUGGCGUAAUGGUAACGCGUCUCCCUCCUAAGGAGAAGAGUGCGGGUUCGAGUCCCGUACGGAACG [C4U C46G]: the yeast fitness stood at 0.981.
For the variant GUUUCGUUGGCGUAAUGGUAACGCGUCUCCCUCGUAAGGACAAGACUGCGGGUUCCAAUCCCCUUCGGAACG [C4U C34G G41C G56C G58A G63C A65U], the yeast fitness was at most 0.5.
As for GUUUCGUUGGCGUAAUGGUAACGCGUCUCCCUCGUACGGAGAAGACUGCGGGUUCGAGUCCCGUACGGAACG [C4U C34G A37C], the yeast fitness was 0.539.
As for GUUUCGUUGGCGUAAUGGUAACGCGUCUCCGUCCUAAGGAGAAGCCUGAGGGUUCGAGUCCCGUACGGAACG [C4U C31G A45C C49A], the yeast fitness was at most 0.5.
For the variant GUUUCGUUGGCGUAAUGGUAACGCGUCUCCCUCCUAAGGAGAAGACUGAGGGUUCGAGUCCCGUACGGAACG [C4U C49A], the yeast fitness turned out to be 0.787.
For the variant GUUUCGUUGGCGUAAUGGUAACGCGUCUCCCUCCUAAGGAGAAGACUGUGGGUUCGAGUCCCGUACGGAACG [C4U C49U], the yeast fitness came out at 0.989.
GUUUCGUUGGCGUAAUGGUAACGCGUCUCACUCCUAAGGAGAAGACUGCUGGUUCGAGUCCCGUACGGAACG [C4U C30A G50U]: the yeast fitness stood at 0.715.
With GUUUCGUUGGCGUAAUGGUAACGUGUCUCCCUCCUAAGGAGAAGACUGCGGGUUCGAGUCCCGUACGGAACG [C4U C24U] the figure was 0.944.
As to GUUUCGUUGGCGUAAUGGUAACGGGUCUCCCUCCUAAGGAGAAGACUGCGGGUUCGAGUCCCGUACGGAACG [C4U C24G], the yeast fitness came to 0.591.
As for GUUUCGUUGGCGUAAUGGUAACGCGUAUCUCUCCUAUGGAGAAGACUGCGGGUUCGAGUGCCGUACGGAACG [C4U C27A C30U A37U C60G], the yeast fitness is 0.639.
Turning to GUUUCGUUGGCGUAAUGGUAACGCGUCUCCCUCCUAAGGAGAAGACUGCGGGUUCGAGUCCCGUAAGGAACG [C4U C66A], the yeast fitness was 0.746.
For GUUUCAUUGGCGUAAUGGUAACGCGUCUGCCUCCUAAGGAAAAGACUGCGGGUUCGAGUACCGUACGGAACG [C4U G6A C29G G41A C60A], the yeast fitness is at most 0.5.
Take GUUUCGUUGGCGUAAUGGUAACGCGUCUCUCUCUUAAGGAGAAGACUGCGGGUUCGAGUCCCGUACGGAACG [C4U C30U C34U]: the yeast fitness is at most 0.5.
Regarding GUUUCGUUGGCGUAAUGGUAACGCGUCUACCUCCUAAGGAGAAGACUGCGGGUUCGAAUCGCGUACGGAUCG [C4U C29A G58A C61G A70U], the yeast fitness came to 0.548.
Take GUUUCGUUGGCGUAAUGGUAACGCGUCUCCCUCUUAAGGAGAAGACUGCGGGUUCGAGUCCCGUACGGAACG [C4U C34U]: the yeast fitness turned out to be 0.737.
GUUUCGUUGGCGUAAUGGUAACGCGUCUCCCUCGUAAGGAGAAGACUGCGGGUUCGAGUCCCGUACGGAACG [C4U C34G]: the yeast fitness was determined as 0.768.
As to GUUUCGUUGAGGUAAUGGUGACGCGUGUCCCUCCUAAGGAGAAGACUGCGGGUUCGAGUCCCGUGCGGAACG [C4U G10A C11G A20G C27G A65G], the yeast fitness is at most 0.5.
With GUUUCAUGGGCGUAAUGGUAACGCGUCUCCUUCCUAAGGAGAAGACUGCGGGUUCGAGUCCCAUACGGAACG [C4U G6A U8G C31U G63A] the figure was at most 0.5; with GUUUCGUUGGCGUAAUGGUAACGCGUCUUCCUCCUAAGGAGAAGACUACGGGUUCGAGUCCCGUACGGAACG [C4U C29U G48A], 0.662.
Next, GUUUCGUUGGCGUAAUGGUAAUGCGUCUCCCUCCUAAGGAGAAGACUGCGGGUUUGAGUCCCGUACGGAACG [C4U C22U C55U]: 0.544.
In the case of GUUUCGUUGACGUAAUGGUAACGCGUCUCCCUCCUAAGGAGAAGACUGCGGGUUCGAGUCCCGUACGGAACG [C4U G10A], the yeast fitness stood at 0.644.
Regarding GUUUCGUUGGCGUAAUGGUAACGCGUCUCACUCCUAAGGAGAAGACUGCGGGUUCGAGUCACGUACGGAUCG [C4U C30A C61A A70U], the yeast fitness was 0.536.
Turning to GUUUCGUUGGCGUAAUGGUAACGCGUCUCACUCCUAAGGAGAAGACUGCGGGUUCGAGUCUCGUACGGAACG [C4U C30A C61U], the yeast fitness turned out to be 0.812.
With GUUUCGUUGGCGUAAUGGUAACGAGUCUCCCUCCUAAGGAGAAGACUGCGGGUUCGAGUCCCGUACGGUACG [C4U C24A A69U] the figure was 0.601.
For GUUUCGUUGGCGUAAUGGUAACGCGUCUCCUUCCUAAGGAGAAGACUGCGGGUUCGAGUCCCGUACGGAACG [C4U C31U], the yeast fitness came to 0.966.
With GUUUCGUUGGCGUAAUGGUAACGUGCCUCCCUCCUAAGGAGAAGACUGCGGGUUCGAGUCCCGUACGAAACG [C4U C24U U26C G68A] the figure was at most 0.5; with GUUUCGUUGGCGUAAUGGUAACGCGUCUCCCUCCUAAGGAGAAGACUGCGGGUUCGAGUGCCAUACGGAACG [C4U C60G G63A], 0.706.
For GUUUCGUUGGCGUAAUGGUAACGCGUCUCACUCCUAAGGAGAAGACUGCGGGCUCGAGUCCCGUACGGACCG [C4U C30A U53C A70C], the yeast fitness was at most 0.5.
With GUUUCGUUGGCGUAAUGGUAACGCGUCUACGUCCUAAGGAGCAGUCUGCGGGUUCGAGUCCCGUACGGAACG [C4U C29A C31G A42C A45U], the yeast fitness was at most 0.5.
Next, GUUUCGUUGGCGUAAUGGUAACGCGUCUCCCUCGUAAGGAGAAGACUGCGGGUUCGAGUCCCGUACGGCACG [C4U C34G A69C]: 0.664; GUUUCGUUCGCGUAAUGGUAACGCGUCUCCCUCCUAAGGAGAAGACUGCGGGUUCGAGUCCCGUACGGAACG [C4U G9C]: 0.688; GUUUCGUUAGCGUAAUGGUAACGCGUCUCCCUCCUAAGGAGAAGACUGCGGGUUCGAGUCCCGUACGGAACG [C4U G9A]: 0.927.
